From ChEMBL document CHEMBL4699492, “Discovery of Novel Pyrazolo[3,4-b] Pyridine Derivatives with Dual Activities of Vascular Remodeling Inhibition and Vasodilation for the Treatment of Pulmonary Arterial Hypertension” (J Med Chem, 2020)
The source made the active and inactive calls. The rule behind the calls is not given here.

What was measured:
[1] = target: cGMP-specific 3',5'-cyclic phosphodiesterase (Homo sapiens) (UniProt O76074); assay: Inhibition of PDE5A1 catalytic domain (535 to 860 residues) (unknown origin) expressed in Escherichia coli BL21 (DE3) at 100 nM using [3H]cGMP as substrate after 15 mins by liquid scintillation counting method relative to control
How it was run: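 PDE reaction in 50 mM Tris-HCl pH 8.0 with 4 mM MnCl2 or 10 mM MgCl2 and 1 mM DTT, using 3H-cGMP substrate. Run 15 min at room temperature, stopped with 0.2 M ZnSO4, and product precipitated with 0.2 M Ba(OH)2. Radioactivity of the supernatant counted by liquid scintillation. Inhibition rate calculated, with sildenafil as reference.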

[2] = Effect on total AMPK level in lungs of Sprague-Dawley rat model of hypoxia-induced pulmonary artery hypertension at 10 mg/kg, po administered daily for 2 weeks by Western blot analysis; assay type: ADME, organism-based; details: in vivo, 336 h
How it was run: (§1)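 Hypoxic PAH model in male SD rats (160-200 g) kept at 10% O2 for 4 weeks. Oral dosing at 10 mg/kg daily for 14 days, suspended in 0.5% CMC-Na; control and hypoxia groups received vehicle only. Lungs homogenized in RIPA with protease and phosphatase inhibitors. 30 µg protein run on 10% SDS-PAGE, then PVDF blotting, with β-actin as loading reference. Three independent runs.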

[3] = tested on: Pulmonary Artery Smooth Muscle Cells; assay: Stimulation of sGC in HPASMC assessed as increase in intracellular cGMP level at 100 uM measured after 1 hr in presence of PDE5 inhibitor IBMX by cGMP-d2/europium cryptate reagent based HTRF assay relative to control; assay type: tissue-based; details: Homo sapiens, filed as activator
How it was run: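 HPASMCs were suspended at 100,000 cells/mL in PBS with 0.2% BSA, with or without 10 µM ODQ. Compounds were added as a 6-point, 10-fold dilution series; the top 2× stock was 200 µM. Incubation was 1 h at room temperature, in triplicate. cGMP-d2 in lysis buffer and europium cryptate were then added for 1 h before HTRF reading. Three independent experiments.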

[4] = tested on: Rattus norvegicus; assay: In vivo stimulation of sGC in Sprague-Dawley rat model of hypoxia-induced pulmonary artery hypertension assessed as […] in PKG1 expression in lungs at 10 mg/kg, po administered daily for 2 weeks by Western blot analysis; assay type: functional, organism-based; how it was run: as §1

inhibition [1]: 4.3%
SMILES: Cc1ccccc1COc1nc2c(cc1-c1nc(N)cc(N)n1)c(C)nn2-c1ccccc1
Activity [2]: Non-Toxic
Activity [3]: 40%
Activity [4]: Active
